Measured values: ChEMBL document CHEMBL4052819 (2017)
Converted amounts (≈) assume the structure as drawn. The source made the active and inactive calls. The calls are words filed in the database; no cut-off is given here. Non-standard residues stand in square brackets, D forms with d. Residues, ends and D or L forms follow the SMILES beside them. *: point of attachment. Heptanoyl = CCCCCCC(=O)*; Octanoyl = CCCCCCCC(=O)*; Dab = NCC[C@H](N)C(=O)O

Columns and labels:
Acinetobacter baumannii [1] = experiment: Potentiation of ampicillin-mediated antibacterial activity against Acinetobacter baumannii ATCC 19606 assessed as decrease in ampicillin MIC at 4 ug/ml by checkerboard method relative to control; type: functional, ATCC 19606 = CIP 70.34 = JCM 6841
Klebsiella pneumoniae [2] = experiment: Potentiation of vancomycin-mediated antibacterial activity against Klebsiella pneumoniae ATCC 13883 assessed as decrease in vancomycin MIC at 4 ug/ml by checkerboard method relative to control; type: functional
Klebsiella pneumoniae [3] = experiment: Potentiation of ampicillin-mediated antibacterial activity against Klebsiella pneumoniae ATCC 13883 assessed as decrease in ampicillin MIC at 4 ug/ml by checkerboard method relative to control; type: functional
Acinetobacter baumannii [4] = experiment: Potentiation of erythromycin-mediated antibacterial activity against Acinetobacter baumannii ATCC 19606 assessed as decrease in erythromycin MIC at 4 ug/ml by checkerboard method relative to control; type: functional, ATCC 19606 = CIP 70.34 = JCM 6841
Acinetobacter baumannii [5] = experiment: Antibacterial activity against Acinetobacter baumannii ATCC 19606 after 18 to 20 hrs by broth microdilution method; type: functional; conditions: ATCC 19606 = CIP 70.34 = JCM 6841
Escherichia coli [6] = experiment: Antibacterial activity against Escherichia coli ATCC 25922 in presence of 100% serum after 6 hrs by broth microdilution method; type: functional; conditions: ATCC 25922, 6 h
Summary of the method: (§1)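 Serum stability: compound added to 100% human serum at final 64 μg/mL, held at 37 °C, sampled at 0, 6, 12 and 24 h. […] Residual activity compared with untreated control.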

Klebsiella pneumoniae [7] = experiment: Antibacterial activity against Klebsiella pneumoniae ATCC 13883 after 18 to 20 hrs by broth microdilution method; type: functional
Acinetobacter baumannii [8] = experiment: Potentiation of vancomycin-mediated antibacterial activity against Acinetobacter baumannii ATCC 19606 assessed as decrease in vancomycin MIC at 4 ug/ml by checkerboard method relative to control; type: functional, ATCC 19606 = CIP 70.34 = JCM 6841
Acinetobacter baumannii [9] = experiment: Potentiation of rifampicin-mediated antibacterial activity against Acinetobacter baumannii ATCC 19606 assessed as rifampicin MIC at 2 ug/ml by checkerboard method (reference value: 16 ug/ml); type: functional; conditions: ATCC 19606 = CIP 70.34 = JCM 6841
Staphylococcus aureus [10] = experiment: Antibacterial activity against Staphylococcus aureus ATCC 29213 after 18 to 20 hrs in presence of 95% serum by broth microdilution method; type: functional
Summary of the method: (§2)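 Same microdilution with human serum as medium: compound 2-fold diluted in 100% serum, mixed 1:1 with 90% serum holding ~1.5 × 10^5 CFU/mL, giving 95% serum and final 0.5–64 μg/mL. MIC read as no visible growth after incubation as for the broth test.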

Klebsiella pneumoniae [11] = experiment: Potentiation of erythromycin-mediated antibacterial activity against Klebsiella pneumoniae ATCC 13883 assessed as decrease in erythromycin MIC at 4 ug/ml by checkerboard method relative to control; type: functional
Escherichia coli [12] = experiment: Antibacterial activity against Escherichia coli ATCC 25922 in presence of 100% serum after 12 hrs by broth microdilution method; type: functional; conditions: ATCC 25922, 12 h; summary of the method: as §1
Staphylococcus aureus [13] = experiment: Antibacterial activity against Staphylococcus aureus ATCC 29213 after 18 to 20 hrs by broth microdilution method; type: functional
Summary of the method: (§3)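 Broth microdilution in tryptic soy broth: 2-fold dilutions mixed 1:1 with ~1.5 × 10^5 CFU/mL inoculum, final 0.5–32 μg/mL; 37 °C, 18–20 h. MIC taken as lowest concentration giving no visible growth. At least three independent experiments, one replicate each.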

Escherichia coli [14] = experiment: Antibacterial activity against Escherichia coli ATCC 25922 in presence of 100% serum after 24 hrs by broth microdilution method; type: functional; conditions: ATCC 25922, 24 h; summary of the method: as §1
Escherichia coli [15] = experiment: Antibacterial activity against Escherichia coli ATCC 25922 in presence of 100% serum measured immediately post compound addition in serum by broth microdilution method; type: functional; summary of the method: as §1
Escherichia coli [16] = experiment: Antibacterial activity against Escherichia coli ATCC 25922 after 18 to 20 hrs by broth microdilution method; type: functional; summary of the method: as §3
Pseudomonas aeruginosa [17] = experiment: Antibacterial activity against Pseudomonas aeruginosa ATCC 27853 after 18 to 20 hrs by broth microdilution method; type: functional; summary of the method: as §3
Pseudomonas aeruginosa [18] = experiment: Bactericidal activity against Pseudomonas aeruginosa ATCC 27853; type: functional; conditions: read-out: MBC99.9
Summary of the method: (§4)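 MBC from MIC plates at end point: 50 μL from each well with no visible growth plated on tryptic soy agar and counted. MBC taken as lowest concentration giving ≥99.9% fall in viable count relative to initial inoculum. Three independent experiments, one replicate each.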

Klebsiella pneumoniae [19] = experiment: Potentiation of clarithromycin-mediated antibacterial activity against Klebsiella pneumoniae ATCC 13883 assessed as decrease in clarithromycin MIC at 4 ug/ml by checkerboard method relative to control; type: functional
Staphylococcus aureus [20] = experiment: Antibacterial activity against methicillin-resistant Staphylococcus aureus ATCC 43300 after 18 to 20 hrs by broth microdilution method; type: functional
Summary of the method: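 Broth microdilution in tryptic soy broth: 2-fold dilutions mixed 1:1 with ~1.5 × 10^5 CFU/mL bacterial suspension in TSB, final 0.5–32 μg/mL, 37 °C for 18–20 h. MIC = lowest concentration with no visible growth. At least three independent experiments, one replicate each.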

Klebsiella pneumoniae [21] = experiment: Potentiation of rifampicin-mediated antibacterial activity against Klebsiella pneumoniae ATCC 13883 assessed as rifampicin MIC at 2 ug/ml by checkerboard method (reference value: 16 ug/ml); type: functional
Acinetobacter baumannii [22] = experiment: Potentiation of rifampicin-mediated antibacterial activity against Acinetobacter baumannii ATCC 19606 assessed as decrease in rifampicin MIC at 4 ug/ml by checkerboard method relative to control; type: functional, ATCC 19606 = CIP 70.34 = JCM 6841
Pseudomonas aeruginosa [23] = experiment: Bactericidal activity against Pseudomonas aeruginosa ATCC 27853 after 60 mins in presence of LPS; type: functional
Summary of the method: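 P. aeruginosa at ~10^6 CFU/mL in TSB with E. coli O111:B4 LPS (final 10, 25, 50 or 100 μg/mL), then compound at final 16 μg/mL. Incubated 37 °C, 200 rpm, 60 min; survivors counted on TSA. Three independent experiments, one replicate each.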

Escherichia coli [24] = experiment: Antibacterial activity against Escherichia coli ATCC 25922 after 18 to 20 hrs in presence of 95% serum by broth microdilution method; type: functional; summary of the method: as §2
Enterococcus faecium [25] = experiment: Antibacterial activity against Enterococcus faecium ATCC 19434 after 18 to 20 hrs by broth microdilution method; type: functional; summary of the method: as §3
Klebsiella pneumoniae [26] = experiment: Potentiation of rifampicin-mediated antibacterial activity against Klebsiella pneumoniae ATCC 13883 assessed as decrease in rifampicin MIC at 2 ug/ml by checkerboard method relative to control; type: functional
Acinetobacter baumannii [27] = experiment: Potentiation of clarithromycin-mediated antibacterial activity against Acinetobacter baumannii ATCC 19606 assessed as decrease in clarithromycin MIC at 4 ug/ml by checkerboard method relative to control; type: functional, ATCC 19606 = CIP 70.34 = JCM 6841
Enterococcus faecium [28] = experiment: Bactericidal activity against Enterococcus faecium ATCC 19434; type: functional; conditions: read-out: MBC99.9; summary of the method: as §4
Staphylococcus aureus [29] = experiment: Bactericidal activity against Staphylococcus aureus ATCC 29213; type: functional; conditions: read-out: MBC99.9; summary of the method: as §4
Klebsiella pneumoniae [30] = experiment: Bactericidal activity against Klebsiella pneumoniae ATCC 13883; type: functional; conditions: read-out: MBC99.9; summary of the method: as §4
Staphylococcus aureus [31] = experiment: Bactericidal activity against methicillin-resistant Staphylococcus aureus ATCC 43300; type: functional; conditions: read-out: MBC99.9
Summary of the method: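 MBC taken at the end of the MIC test: 50 μL from each well without visible growth plated on tryptic soy agar. MBC = lowest concentration giving ≥99.9% reduction in viable cells relative to the initial inoculum. Three independent experiments, one replicate each.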

Escherichia coli [32] = experiment: Bactericidal activity against Escherichia coli ATCC 25922; type: functional; conditions: read-out: MBC99.9; summary of the method: as §4
Acinetobacter baumannii [33] = experiment: Bactericidal activity against Acinetobacter baumannii ATCC 19606; type: functional; conditions: ATCC 19606 = CIP 70.34 = JCM 6841, read-out: MBC99.9; summary of the method: as §4

SMILES | MIC (Acinetobacter baumannii [5]) [µg/mL] | MIC (Klebsiella pneumoniae [7]) [µg/mL] | MIC (Staphylococcus aureus [10]) [µg/mL] | MIC (Staphylococcus aureus [13]) [µg/mL] | MIC (Escherichia coli [16]) [µg/mL] | MIC (Pseudomonas aeruginosa [17]) [µg/mL] | MBC (Pseudomonas aeruginosa [18]) [µg/mL] | MIC (Staphylococcus aureus [20]) [µg/mL] | Activity (Pseudomonas aeruginosa [23]) | MIC (Escherichia coli [24]) [µg/mL] | MIC (Enterococcus faecium [25]) [µg/mL] | further results
CCCCCCCC(=O)N[C@@H](CCN)C(=O)N[C@H](C(=O)N[C@@H](CCN)C(=O)N[C@H](Cc1ccccc1)C(=O)N[C@@H](CC(C)C)C(=O)N[C@@H](CCN)C(=O)N[C@@H](C(=O)N[C@@H](CC(C)C)C(=O)N[C@@H](CCN)C(N)=O)C(C)C)[C@@H](C)CC (Octanoyl-[Dab]I[Dab][dF]L[Dab][dV]L[Dab]-NH2) | ≥ 32 | > 32 | 16 | > 32 | 4 to 16 (≈ 3.54 to 14.2 µM) | 2 to 4 (≈ 1.77 to 3.54 µM) | 16 (≈ 14.2 µM) | 32 (≈ 28.3 µM) | inactive | 2 to 4 | 32 (≈ 28.3 µM) | fold change (FC) (Acinetobacter baumannii [1]): 16 - 32; fold change (FC) (Klebsiella pneumoniae [2]): 2; fold change (FC) (Klebsiella pneumoniae [3]): 1; fold change (FC) (Acinetobacter baumannii [4]): 128 - 256; MIC (Escherichia coli [6]): 2 µg/mL; fold change (FC) (Acinetobacter baumannii [8]): 64 - 128; MIC (Acinetobacter baumannii [9]): 0.0019 µg/mL; fold change (FC) (Klebsiella pneumoniae [11]): 512; MIC (Escherichia coli [12]): 1 to 2 µg/mL; MIC (Escherichia coli [14]): 2 µg/mL; MIC (Escherichia coli [15]): 1 to 2 µg/mL; fold change (FC) (Klebsiella pneumoniae [19]): 2048; MIC (Klebsiella pneumoniae [21]): 0.0019 to 0.0039 µg/mL; fold change (FC) (Acinetobacter baumannii [22]): 8192; fold change (FC) (Klebsiella pneumoniae [26]): >=8192; fold change (FC) (Acinetobacter baumannii [27]): 4096 - 8192
CCCCCCC(=O)N[C@@H](CCN)C(=O)N[C@@H](Cc1ccccc1)C(=O)N[C@@H](CCN)C(=O)N[C@H](Cc1ccccc1)C(=O)N[C@@H](CC(C)C)C(=O)N[C@@H](CCN)C(=O)N[C@H](CC(C)C)C(=O)N[C@@H](Cc1ccccc1)C(=O)N[C@@H](CO)C(N)=O (Heptanoyl-[Dab]F[Dab][dF]L[Dab][dL]FS-NH2) | 2 to 4 (≈ 1.69 to 3.38 µM) | 1 (≈ 0.844 µM) | 32 to 64 | 8 (≈ 6.75 µM) | 0.5 to 2 (≈ 0.422 to 1.69 µM) | 1 to 2 (≈ 0.844 to 1.69 µM) | 4 (≈ 3.38 µM) | 8 (≈ 6.75 µM) | inactive | 32 | 8 (≈ 6.75 µM) | MBC (Enterococcus faecium [28]): 16 µg/mL (≈ 13.5 µM); MBC (Staphylococcus aureus [29]): 8 to 32 µg/mL (≈ 6.75 to 27 µM); MBC (Klebsiella pneumoniae [30]): 2 µg/mL (≈ 1.69 µM); MBC (Staphylococcus aureus [31]): 8 to 16 µg/mL (≈ 6.75 to 13.5 µM); MBC (Escherichia coli [32]): 8 to 16 µg/mL (≈ 6.75 to 13.5 µM); MBC (Acinetobacter baumannii [33]): 4 µg/mL (≈ 3.38 µM)
